In ChEMBL document CHEMBL1151201, “Tolaasins A--E, five new lipodepsipeptides produced by Pseudomonas tolaasii” (2004):

Assays:
Escherichia coli = experiment: Antibacterial activity against Escherichia coli K-12 ITM103 after 24 to 48 hrs by soft agar procedure; type: functional
Summary of the method: (§1)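 Tolaasin stock solutions in distilled water were serially diluted 1:1 and applied as drops onto soft-agar lawns of the test organism. The endpoint recorded was the last dilution that still inhibited growth in the area where the drop was applied.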

Rhodotorula mucilaginosa = experiment: Antifungal activity against Rhodotorula pilimanae ATCC 26423 after 24 to 48 hrs by soft agar procedure; type: functional; summary of the method: as §1
Rhizoctonia solani = experiment: Antifungal activity against Rhizoctonia solani 1583 after 24 to 48 hrs by soft agar procedure; type: functional; summary of the method: as §1
Rhodococcus fascians = experiment: Antibacterial activity against Rhodococcus fascians NCPPB3067 after 24 to 48 hrs by soft agar procedure; type: functional, Rhodococcoides fascians; summary of the method: as §1
Priestia megaterium = experiment: Antibacterial activity against Bacillus megaterium ITM 100 after 24 to 48 hrs by soft agar procedure; type: functional; summary of the method: as §1
[1] = tested on: Pectobacterium carotovorum; experiment: Antibacterial activity against Erwinia carotovora subsp. carotovora ICMP 5702 after 24 to 48 hrs by soft agar procedure; type: functional, Pectobacterium carotovorum subsp. carotovorum; summary of the method: as §1

| SMILES | MIC (Escherichia coli) [µg] | MIC (Rhodotorula mucilaginosa) [µg] | MIC (Rhizoctonia solani) [µg] | MIC (Rhodococcus fascians) [µg] | MIC (Priestia megaterium) [µg] | MIC [1] [µg] |
| --- | --- | --- | --- | --- | --- | --- |
| C/C=C(\NC(=O)[C@H](NC(=O)[C@H](CC(C)C)NC(=O)[C@@H](CCC(N)=O)NC(=O)[C@@H](NC(=O)[C@H](NC(=O)[C@@H](CC(C)C)NC(=O)[C@@H](CO)NC(=O)[C@H](NC(=O)[C@H](CC(C)C)NC(=O)[C@H](CO)NC(=O)[C@H]1CCCN1C(=O)/C(=C/C)NC(=O)CC(O)CCCCC)C(C)C)C(C)C)C(C)C)C(C)C)C(=O)N[C@H]1C(=O)N[C@@H](C(C)C)C(=O)N[C@@H](CCO)C(=O)N[C@H](CCN)C(=O)N[C@@H](CCCCN)C(=O)O[C@@H]1C (some centres not stated) [TOLAASIN B] | >5.12 | >5.12 | 2.56 | 1.28 | 2.56 | >5.12 |
| C/C=C(\NC(=O)[C@H](NC(=O)[C@H](CC(C)C)NC(=O)[C@@H](CCC(N)=O)NC(=O)[C@@H](NC(=O)[C@H](NC(=O)[C@@H](CC(C)C)NC(=O)[C@@H](CO)NC(=O)[C@H](NC(=O)[C@H](CC(C)C)NC(=O)[C@H](CO)NC(=O)[C@H]1CCCN1C(=O)/C(=C/C)NC(=O)CC(O)CCCCC)C(C)C)C(C)C)C(C)C)C(C)C)C(=O)N[C@H]1C(=O)N[C@@H]([C@@H](C)CC)C(=O)N[C@@H](CCO)C(=O)N[C@H](CCN)C(=O)N[C@@H](CCCCN)C(=O)O[C@@H]1C (some centres not stated) [TOLAASIN I] | >5.12 | 2.56 | 0.32 | 0.32 | 0.32 | >5.12 |
| C/C=C(\NC(=O)[C@H](NC(=O)[C@H](CC(C)C)NC(=O)[C@@H](CCC(N)=O)NC(=O)[C@@H](NC(=O)[C@H](NC(=O)[C@@H](CC(C)C)NC(=O)[C@@H](CO)NC(=O)[C@H](NC(=O)[C@H](CC(C)C)NC(=O)[C@H](CO)NC(=O)[C@H]1CCCN1C(=O)/C(=C/C)NC(=O)CC(O)CCCCC)C(C)C)C(C)C)C(C)C)C(C)C)C(=O)N[C@H]1C(=O)N[C@@H](CC(C)C)C(=O)NCC(=O)N[C@H](CCN)C(=O)N[C@@H](CCCCN)C(=O)O[C@@H]1C (some centres not stated) [TOLAASIN E] | >5.12 | >5.12 | 5.12 | 2.56 | 2.56 | >5.12 |
| C/C=C(\NC(=O)[C@H](NC(=O)[C@H](CC(C)C)NC(=O)[C@@H](CCC(N)=O)NC(=O)[C@@H](NC(=O)[C@H](NC(=O)[C@@H](CC(C)C)NC(=O)[C@@H](CO)NC(=O)[C@H](NC(=O)[C@H](CC(C)C)NC(=O)[C@H](CO)NC(=O)[C@H]1CCCN1C(=O)/C(=C/C)NC(=O)CC(O)CCCCC)C(C)C)C(C)C)C(C)C)C(C)C)C(=O)N[C@H]1C(=O)N[C@@H]([C@@H](C)CC)C(=O)NCC(=O)N[C@H](CCN)C(=O)N[C@@H](CCCCN)C(=O)O[C@@H]1C (some centres not stated) [TOLAASIN II] | >5.12 | 5.12 | 0.64 | 0.64 | 0.64 | >5.12 |
| C/C=C(\NC(=O)[C@H](NC(=O)[C@H](CC(C)C)NC(=O)[C@@H](CCC(N)=O)NC(=O)[C@@H](NC(=O)[C@H](NC(=O)[C@@H](CC(C)C)NC(=O)[C@@H](CO)NC(=O)[C@H](NC(=O)[C@H](CC(C)C)NC(=O)[C@H](CO)NC(=O)[C@H]1CCCN1C(=O)/C(=C/C)NC(=O)CC(O)CCCCC)C(C)C)C(C)C)C(C)C)C(C)C)C(=O)N[C@@H](C(=O)N[C@H](C(=O)N[C@@H](CCO)C(=O)N[C@H](CCN)C(=O)N[C@@H](CCCCN)C(=O)O)[C@@H](C)CC)[C@@H](C)O (some centres not stated) [TOLAASIN C] | >5.12 | >5.12 | 5.12 | >5.12 | >5.12 | >5.12 |
| C/C=C(\NC(=O)[C@H](NC(=O)[C@H](CC(C)C)NC(=O)[C@@H](CCC(N)=O)NC(=O)[C@@H](NC(=O)[C@H](NC(=O)[C@@H](CC(C)C)NC(=O)[C@@H](CO)NC(=O)[C@H](NC(=O)[C@H](CC(C)C)NC(=O)[C@H](CO)NC(=O)[C@H]1CCCN1C(=O)/C(=C/C)NC(=O)CC(O)CCCCC)C(C)C)C(C)C)C(C)C)C(C)C)C(=O)N[C@H]1C(=O)N[C@@H](CC(C)C)C(=O)N[C@@H](CCO)C(=O)N[C@H](CCN)C(=O)N[C@@H](CCCCN)C(=O)O[C@@H]1C (some centres not stated) [TOLAASIN D] | >5.12 | 2.56 | 0.16 | 0.16 | 0.16 | >5.12 |
| C/C=C(\NC(=O)[C@H](NC(=O)[C@H](CC(C)C)NC(=O)[C@@H](CCC(N)=O)NC(=O)[C@@H](NC(=O)[C@H](NC(=O)[C@@H](CC(C)C)NC(=O)[C@@H](CO)NC(=O)[C@H](NC(=O)[C@H](CC(C)C)NC(=O)[C@H](CO)NC(=O)[C@H]1CCCN1C(=O)/C(=C/C)NC(=O)CCCC(=O)O)C(C)C)C(C)C)C(C)C)C(C)C)C(=O)N[C@H]1C(=O)N[C@@H]([C@@H](C)CC)C(=O)N[C@@H](CCO)C(=O)N[C@H](CCN)C(=O)N[C@@H](CCCCN)C(=O)O[C@@H]1C [TOLAASIN A] | >5.12 | 5.12 | 1.28 | 1.28 | 1.28 | >5.12 |
